# HTR2A ag – activates the mouse 5-HT2A serotonin receptor | AID 624169 | CHO-K1 mHTR2A beta-arrestin complementation, luminescence; percent of 30 µM serotonin response | activation, % at 7.6 µM | P35363 | 360,000 compounds, 0.66% hits;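 active = activation above a run cutoff, the mean activation of all tested compounds plus 3 SD, cut at about 14% in these data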;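 note: 0% = plate median of compound wells and 100% = 30 µM serotonin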
# IMP-1 inh – blocks Pseudomonas aeruginosa IMP-1 metallo-beta-lactamase | AID 1556 | 290,000 compounds, 0.45% hits | purified IMP-1, nitrocefin hydrolysis, epi-absorbance fluorescence | inhibition, % at 5.6 µM;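 active = inhibition above the mean plus 3 SD of all compounds in the same screening run, cut at about 4.5% in these data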;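 note: 0% = IMP-1 with DMSO and 100% = DMSO wells lacking enzyme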
#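 Material – recombinant IMP-1 enzyme, purified · Amount – IMP-1 0.2 nM before substrate addition · Medium – HEPES buffer pH 7.1 with ZnSO4 and Brij 35 · Timing – 25 °C, 15 min preincubation, 25 min reaction · Measured by – plate fluorescence quenching by hydrolysis product, ex 480/em 530 nm · Read-out – percent enzyme inhibition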
# dFosB act-1 – enhances mouse delta FosB homodimer DNA binding. purified delta FosB, TAMRA-CDK5 oligo fluorescence polarization; percent of positive-control signal above neutral wells. P13346. activation, % at 25 µM. 340,000 compounds, 0.99% hits;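 active = mean activation above about 17%, with every replicate also reaching it, limit read from the data, passing the limit was not always enough; inconclusive = only one of the two conditions met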
# Target sequence (P13346 whole entry, looked up): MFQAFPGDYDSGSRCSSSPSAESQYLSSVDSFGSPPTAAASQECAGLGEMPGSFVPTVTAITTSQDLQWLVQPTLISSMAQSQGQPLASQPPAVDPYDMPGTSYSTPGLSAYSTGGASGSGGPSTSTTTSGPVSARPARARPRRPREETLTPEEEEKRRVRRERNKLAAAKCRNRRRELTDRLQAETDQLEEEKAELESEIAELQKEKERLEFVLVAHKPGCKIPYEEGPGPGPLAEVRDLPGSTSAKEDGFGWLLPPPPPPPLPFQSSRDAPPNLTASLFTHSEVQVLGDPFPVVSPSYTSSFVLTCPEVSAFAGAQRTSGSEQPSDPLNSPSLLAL
# VIM-2 inhibitor – blocks Pseudomonas aeruginosa VIM-2 metallo-beta-lactamase. purified VIM-2, nitrocefin hydrolysis, epi-absorbance fluorescence. inhibition, % at 5.6 µM. 290,000 compounds, 0.89% hits. AID 1527;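 active = inhibition above the mean of all tested compounds plus 3 SD, cutoff set per screening run, cut at about 7.5% in these data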;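 note: red hydrolysis product quenches plate fluorescence so inhibitors raise well fluorescence; 0% = enzyme with DMSO and 100% = DMSO without enzyme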
# dFosB act-2 – delta FosB (mouse) homodimer activation. activation, % at 24.9 µM. purified delta FosB, TAMRA-CDK5 oligo fluorescence polarization; normalised: neutral wells 0, positive control 100. AID 588690. 2,400 tested, under 10 active. shares compounds with dFosB act-1;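 active = highest replicate activation at or above 34% and every replicate reaching that threshold; inconclusive = meets only one of the two criteria; inactive = meets neither criterion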;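 note: higher polarization means more probe DNA bound by delta FosB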
# Active calls of the source: *; u = inconclusive; x = no result given. Most compounds without a hit are left out; they make up all but 2.5% or so of the library.
SMILES,HTR2A ag,IMP-1 inh,dFosB act-1,VIM-2 inhibitor,dFosB act-2
CN1CCN(c2ccc(C(F)(F)F)cc2NC(=O)c2ccco2)CC1,0,-2,-6,1,x
COC(=O)c1cn(CC(=O)Nc2ccc(OC)cc2)c2ccccc12,-2,-3,4,-1,x
O=C1NC(Cc2ccc(O)cc2)c2nc3ccccc3c(=O)n2-c2ncccc21 (stereo not drawn),0,x,x,x,x
C=CCN(c1ccccc1OC)S(=O)(=O)c1cccc(C(=O)Nc2nnc(C3CC3)s2)c1,0,x,-2,x,x
Cc1ccc(NNC(=O)C(O)(c2cccc(C(F)(F)F)c2)c2cccc(C(F)(F)F)c2)cc1,-2,-1,77*,-1,0
Cc1ccc(C)c(Cn2c3ccccc3c3cnn(CC(=O)NCc4ccccn4)c(=O)c32)c1,4,2,21*,-2,1
Cn1c(=N)n(CC(=O)c2ccc(Br)s2)c2ccccc21,-7,-4,3,-2,x
Cc1ccc(NC(=O)CSc2nnc(NC(=O)C3CC3)s2)cc1C,-3,0,8,-2,x
NC(=O)Cn1c(=O)n(C2CCCCC2)c(=O)c2c3c(sc21)CCCCC3,1,-5,44*,-3,0
O=C(Nc1ccc(S(=O)(=O)Nc2nccs2)cc1)c1ccc(N2C(=O)c3ccccc3C2=O)cc1,0,-3,33*,-3,-1
C#CCOCCOCCOCCNc1nc(N2CCN(C(=O)[C@H](CCC(=O)O)n3cc([C@@H](N)CC(N)=O)nn3)CC2)nc(N2CCN(C(=O)[C@H](CCC(=O)O)n3cc([C@@H](N)CC(N)=O)nn3)CC2)n1,5,x,-6,x,x
COc1ccc(CC(=O)Nc2ccc(-c3nnc(-c4ccccc4)o3)cc2)cc1OC,2,-8,120*,0,-7
Nc1ccc(S(=O)(=O)Nc2nccc(/C=C/c3ccccc3F)n2)cc1,-2,-4,26*,-3,3
Cc1n[nH]c(=S)n1/N=C/c1ccc(-c2ccccc2[N+](=O)[O-])o1,1,-3,-6,1,x
CCOC(=O)c1ccc(NC(=O)CSc2nc(=O)n3cccc(C)c3n2)cc1,4,x,29*,x,3
O=C(NNC(=O)c1ccccc1F)c1cccc(S(=O)(=O)N2CCc3ccccc32)c1,3,x,-2,x,x
Cc1ccsc1/C=N/NC(=O)c1nnn(-c2nonc2N)c1CSc1ccccc1,1,-2,18*,-2,2
O=C(NCCC1=CCCCC1)C1CCC(CNc2nc(=S)[nH]c3ccccc23)CC1 (stereo not drawn),-2,-3,23*,-8,2
Cc1ccc2[nH]c3c(=O)n(CC(=O)NCc4ccco4)ncc3c2c1,3,0,26*,-2,2
CC(C)CC(C(=O)Nc1ccccc1)N1C(=O)C2C3C=CC(C3)C2C1=O (stereo not drawn),3,-1,-7,1,x
NC(N)=NS(=O)(=O)c1ccc(NC(=S)NC(=O)/C=C/c2ccc(F)cc2)cc1,0,-2,-8,-2,x
CCOc1cc(N2CCOCC2)c(OCC)cc1NC(=O)c1ccc(C)cc1,-5,-3,-11,-3,x
C#CCNC(=O)C[C@@H]1C[C@@]2(C(=O)OC)CCCCC=C2N(Cc2ccc(Cl)cc2Cl)C1=O,2,x,x,x,x
O=C(CCS(=O)(=O)Cc1ccccc1F)NCc1ccccc1Cl,-1,-2,18*,-2,-2
CCC1CCCCN1C(=O)c1cc(COc2ccc3ncccc3c2)on1 (stereo not drawn),6,-2,-11,-3,x
SMILES,HTR2A ag,IMP-1 inh,dFosB act-1,VIM-2 inhibitor,dFosB act-2
CSCCNC(=O)C1(C)CCN1C(=O)c1sccc1C (stereo not drawn),-1,x,x,x,x
CCc1ccc(OCCCCN(C)Cc2ccccc2)cc1,-7,-1,2,0,x
CCCCn1c(N)c(N(CCOC)C(=O)C2CCN(S(=O)(=O)c3ccccc3)CC2)c(=O)[nH]c1=O,-2,x,5,x,x
CC1(c2nnnn2Cc2ccccc2)CCC(=O)N1Cc1ccco1 (stereo not drawn),1,x,x,x,x
COc1ccc(CN(C)CC(O)COc2ccc(-c3ccccc3)cc2)cc1OC (stereo not drawn),-6,-2,19*,-1,-8
O=C(COC(=O)c1ccccc1O)NC(=O)NCc1ccccc1,-1,x,9,x,x
Cn1c2ccccc2c2cnn(CC(=O)Nc3ccc(F)cc3F)c(=O)c21,4,-2,21*,-3,3
COc1ccc(C(=O)Nc2ccc(Oc3ncnc4sc(-c5ccccc5)cc34)cc2)cc1OC,-1,-2,-7,-1,x
O=C(COc1ccccc1[N+](=O)[O-])Nc1ccc(NC(=O)c2cc3ccccc3o2)cc1,0,-1,54*,-3,3
Cc1ccc(C)c(NC(=O)CCC(=O)NNS(=O)(=O)c2ccc(Cl)cc2)c1,-2,x,23*,x,-1
O=C(O)c1cc(S(=O)(=O)N2CCCCC2)ccc1Cl,4,-4,-9,-5,x
CCOC(=O)Cc1csc(NC(=O)c2cc(-c3ccncc3)nc3ccccc23)n1,-3,x,-21,x,x
NC(=N\N=Cc1ccco1)/C(N)=N/N=Cc1ccco1,-5,x,-7,x,x
COc1ccc(NC(=O)c2ccc(-c3nn(C)c(=O)c4ccccc34)cc2)cc1C(N)=O,0,-2,11,-2,x
CN(CC(=O)Nc1ccc(F)cc1)C(=O)COC(=O)CCN1C(=O)C2CC=CCC2C1=O (stereo not drawn),0,-3,-3,-3,x
O=C(NNC(=O)c1c(O)c2ccccc2[nH]c1=O)c1ccccc1Br,-2,-1,52*,1,0
COc1ccc(NS(=O)(=O)c2cccc(C(=O)N/N=C/c3ccc4c(c3)OCCO4)c2)cc1,-3,-1,25*,-1,-5
O=C(N/N=C\C=C\c1ccc(Br)cc1)c1ccc2c(c1)OCO2,-2,25*,24*,0,3
COc1cc(C(=O)NCc2ccc(C)cc2)ccc1OCc1c(C)noc1C,-7,-2,25*,0,6
COc1ccc(OCC(=O)Nc2nc3cc4c(cc3s2)OCCO4)cc1,0,x,47*,x,0
CCn1nc(NS(=O)(=O)c2ccc(NC(C)=O)cc2)c2cc3cc(C)ccc3nc21,6,-4,-19,-2,x
O=C(Nc1ccc(Br)cc1)c1ccc2c(c1)OCO2,-7,-2,9,0,x
O=C(COc1ccccc1C(=O)O)Nc1nc2ccc([N+](=O)[O-])cc2s1,5,-1,25*,-2,0
CCOc1ccc(CCNC(=O)c2nnn(CC(=O)Nc3c(C)cc(C)cc3C)c2N)cc1OCC,9,-1,29*,-1,2
CC(OC(=O)c1ccc(-c2ccc([N+](=O)[O-])cc2)o1)C(=O)NC(N)=O (stereo not drawn),-5,-2,3,-2,x
COc1cccc(CC2CC(=O)N(c3ccc4c(C)cc(=O)oc4c3)C2=O)c1 (stereo not drawn),1,2,-3,-2,x
Cc1ccccc1NC(=O)Nc1nc(C2CCC(=O)N2)cs1 (stereo not drawn),-3,x,x,x,x
CC(OC(=O)c1cccc(-n2cnnn2)c1)C(=O)Nc1ccc(F)c(F)c1F (stereo not drawn),-9,x,30*,x,-1

# From PubChem BioAssay
